Source: PubChem BioAssay
Active and inactive are the calls of the source.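 The calls were made as follows, unless noted: active = a full or partial loss of lipid-probe fluorescence in the fish gall bladder, intestine or both, judged by eye; inactive = no fluorescence loss, or compound toxic to the fish.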

Assays:
[1] = inhibitors of TNFa-induced NFkB p65 translocation, primary screen, imaging, HUVEC, MLSMR starter and 10KST1 sets (AID 438;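 active = inhibition above 20% together with a positive visual image hit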;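 also: compound added about 3h40 before a 20 min TNFalpha stimulation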;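 as to inhibition: signal is the nuclear over cytoplasmic p65 intensity ratio per well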); details: HUVEC TNFa-induced p65 nuclear translocation; cell count: measured here: nuclei count (cytotoxicity indicator), at 2.08 µM; inhibition: at 2 µM, stronger effect = higher value, 0% TNFa-plus-vehicle, 100% no-TNFa wells
[2] = endothelial E-selectin expression blockers – imaging, HUVEC, immunofluorescence, MLSMR starter and 10KST1 sets, primary screen (AID 487;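 active = visually confirmed hit in the image check and inhibition above 20%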;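 as to inhibition: signal is fraction of cell area covered by stained E-selectin grains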;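 as to nuclei count: 100% = median nuclei count of all wells on the same plate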); details: HUVEC TNFalpha-induced E-selectin immunofluorescence imaging, at 2 µM; inhibition: stronger effect = higher value; nuclei count: measured here: cell number, toxicity
[3] = Primary imaging screen for DUSP6 inhibitors that restore phospho-Erk in transfected HeLa cells, chemical complementation (AID 609;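 active = compounds giving at least 50% inhibition in the cell-based MKP-3 phosphatase rescue imaging test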;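 as to inhibition: phospho-Erk level distribution per well compared with pooled transfected vehicle control wells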); details: HeLa MKP-3 transfected, phospho-Erk imaging KS statistic, at 10 µM, cells stimulated with TPA for 15 min
[4] = molecular target: Dual specificity protein phosphatase 6 (Homo sapiens) (UniProt Q16828); assay: as above; details: HeLa MKP-3 transfected, phospho-Erk imaging KS statistic; at 10 µM; stronger effect = higher value; cells stimulated with TPA for 15 min
Dual specificity protein phosphatase 6 (Homo sapiens), sequence (Q16828 whole entry, looked up): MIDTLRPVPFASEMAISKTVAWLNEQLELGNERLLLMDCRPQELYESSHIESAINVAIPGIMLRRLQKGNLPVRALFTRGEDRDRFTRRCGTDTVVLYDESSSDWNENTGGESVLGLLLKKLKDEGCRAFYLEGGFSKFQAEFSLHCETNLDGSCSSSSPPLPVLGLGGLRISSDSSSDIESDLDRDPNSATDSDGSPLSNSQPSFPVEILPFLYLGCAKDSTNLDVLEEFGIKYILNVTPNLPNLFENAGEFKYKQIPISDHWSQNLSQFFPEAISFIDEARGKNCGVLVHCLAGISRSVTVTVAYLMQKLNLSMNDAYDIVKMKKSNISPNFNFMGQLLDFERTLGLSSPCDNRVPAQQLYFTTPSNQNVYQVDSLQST

[5] = molecular target: Voltage-gated potassium channel subunit beta-2 (Rattus norvegicus) (UniProt P62483); assay: inhibitors of rat Kvbeta2 reductase activity – biochemical, NADPH fluorescence, primary screen (AID 622;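 active = fluorescence slope higher than the sample average by over 3 SD, cut at about -0.22 in these data, passing the limit was not always enough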;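 also: slope of raw intensity against log time taken from 70 to 1610 s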); details: recombinant KvBeta, 4-cyanobenzaldehyde reduction, at 10 µM, stronger effect = higher value
Voltage-gated potassium channel subunit beta-2 (Rattus norvegicus), sequence (P62483 whole entry, looked up): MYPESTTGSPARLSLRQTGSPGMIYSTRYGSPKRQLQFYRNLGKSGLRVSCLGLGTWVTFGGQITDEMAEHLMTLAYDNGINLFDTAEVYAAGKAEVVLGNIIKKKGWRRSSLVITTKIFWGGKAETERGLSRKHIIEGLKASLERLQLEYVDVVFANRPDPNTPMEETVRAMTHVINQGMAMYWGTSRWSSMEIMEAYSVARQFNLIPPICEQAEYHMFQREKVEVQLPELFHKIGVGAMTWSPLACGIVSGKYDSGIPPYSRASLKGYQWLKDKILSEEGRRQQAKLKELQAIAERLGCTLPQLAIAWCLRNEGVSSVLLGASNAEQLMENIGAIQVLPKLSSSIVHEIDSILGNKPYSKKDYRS

[6] = molecular target: Voltage-gated potassium channel subunit beta-2 (Rattus norvegicus) (UniProt P62483); assay: enhancers of rat Kvbeta2 NADPH turnover – biochemical, NADPH fluorescence, primary screen (AID 623;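 active = NADPH fluorescence slope more negative than the mean of all samples by about 3 SD, 99.7% confidence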;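 also: fluorescence intensity change per second fitted from 20 to 320 s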); details: Recombinant KvBeta, NADPH fluorescence decrease slope, 10 min; at 10 µM; stronger effect = lower value
[7] = molecular target: Muscarinic acetylcholine receptor M4 (Homo sapiens) (UniProt P08173); assay: M4-linked GIRK flux change, two-sided – cell-based, HEK293 M4/GIRK, thallium flux, BTC-AM, M4 allosteric agonist project, primary screen (AID 625;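 active = fluorescence slope after compound addition differing from the mean of all tested samples at 99.7% confidence, mostly higher but some lower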;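 also: thallium influx through GIRK channels coupled to M4 in HEK293 cells with BTC-AM dye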); details: at 10 µM, actives lie on both sides
Muscarinic acetylcholine receptor M4 (Homo sapiens), sequence (P08173 whole entry, looked up): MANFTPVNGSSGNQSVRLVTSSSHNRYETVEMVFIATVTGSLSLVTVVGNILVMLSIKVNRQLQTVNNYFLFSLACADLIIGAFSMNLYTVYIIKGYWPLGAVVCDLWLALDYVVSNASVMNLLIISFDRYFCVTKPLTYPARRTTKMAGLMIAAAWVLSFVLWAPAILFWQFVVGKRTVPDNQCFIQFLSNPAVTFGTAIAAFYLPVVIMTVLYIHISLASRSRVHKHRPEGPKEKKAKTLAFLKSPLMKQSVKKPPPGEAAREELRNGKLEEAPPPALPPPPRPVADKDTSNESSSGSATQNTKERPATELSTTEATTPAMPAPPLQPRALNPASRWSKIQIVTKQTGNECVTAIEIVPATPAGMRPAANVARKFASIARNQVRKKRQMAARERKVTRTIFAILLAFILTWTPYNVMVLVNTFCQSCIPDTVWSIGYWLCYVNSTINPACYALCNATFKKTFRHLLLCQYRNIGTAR
Procedure, shortened: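 Assay system: HEK293 cells with M4 receptor and GIRK channels / Controls: carbachol and DMSO controls / Schedule: 1 h dye loading, 2 min kinetic read / Technique: kinetic fluorescence with BTC-AM dye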

[8] = inhibitors of larval lipid processing in zebrafish, primary screen, whole organism, PED6 fluorescence, gall bladder and intestine (AID 686); details: Zebrafish larvae PED6 lipid processing, fluorescence scoring; screened at 20 µM (by protocol);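 also: larvae 5 to 7 days old with five fish per well; signal comes from phospholipase A2 cleavage of quenched PED6 carried via bile; overnight exposure to compound and PED6 before scoring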
Procedure, shortened: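 Doses: 20 µM single dose. Test system: live zebrafish larvae aged 5-7 days, whole organism. Quantity: five larvae per well. Measured by: By-eye fluorescence microscopy. Reagent: ingested quenched lipid PED6 at 100 nM. Read-out: visual per-well fluorescence inhibition score. Times: overnight exposure of larvae to compound plus PED6.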

[9] = loss of swimming-algae plug formation – whole organism, Chlamydomonas reinhardtii, WT vs cilia-less mutant, absorbance, 96-well, primary screen (AID 463189;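 active = inhibition at or above 50% relative to wild type and mutant plate controls; inactive = inhibition below 50%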;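 also: 0% = wild type cc124 cells in DMSO and 100% = ciliumless bld1 mutant cells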); details: Chlamydomonas reinhardtii gravitaxis, OD600 absorbance, 2 days; at 10 µM; stronger effect = higher value
[10] = measured here: cell density z-score
[11] = measured here: nuclear c-Myc green intensity z-score
[12] = measured here: nuclear pErk red intensity z-score, stronger effect = higher value

Row | SMILES | cell count [1] | inhibition [1] | inhibition [2] | nuclei count [2] | z-score [3, 10] | z-score [3, 11] | z-score [3, 12] | inhibition [4] | fluorescence slope [5] | NADPH fluorescence slope [6] | fluorescence slope [7] | outcome [8] | inhibition [9]
1 | O=c1cc(-c2ccco2)nc(-c2cccs2)o1 | 667 | 5.6% (inactive) | 7.4% (inactive) | 99.4% | -0.166 | -0.514 | -0.386 | 9.91% (inactive) | -0.561 (inactive) | -5.3e-05 (inactive) | 0.0053 (inactive) | inactive | 22.8% (inactive)
2 | Cn1c(=O)c2c(nc(NCc3ccco3)n2Cc2ccccc2Cl)n(C)c1=O | 502 | -4.4% (inactive) | -15.6% (inactive) | 92.2% | 0.653 | -0.74 | 0.354 | 12.8% (inactive) | -0.463 (inactive) | -2.4e-05 (inactive) | 0.00464 (inactive) | inactive | -9.48% (inactive)
3 | CC(C)COc1ccc(C(=O)OCCN2CCOCC2)c(O)c1 | 551 | -4.8% (inactive) | 5.6% (inactive) | 138% | 0.333 | -1.8 | 0.367 | 19.8% (inactive) | -0.366 (inactive) | -3.7e-07 (inactive) | 0.00568 (inactive) | inactive | 20.9% (inactive)
4 | CCSc1nnc(NC(=O)NC(CC)(C(F)(F)F)C(F)(F)F)s1 | 704 | 0.5% (inactive) | -56.3% (inactive) | 140% | -0.466 | -0.955 | -0.238 | 9.07% (inactive) | -0.431 (inactive) | -5e-05 (inactive) | 0.00857 (inactive) | inactive | 22.7% (inactive)
5 | O=C(c1ccc2c3c(cccc13)C(=O)N(O)C2=O)N1CCCCC1 | 583 | -6.7% (inactive) | 65.6% (active) | 92.9% | 1.73 | -0.867 | -1.15 | 35.1% (inactive) | -0.426 (inactive) | -3.2e-05 (inactive) | 0.00526 (inactive) | inactive | 35.8% (inactive)
6 | Cc1ccc(S(=O)(=O)/C(C#N)=C/c2c(N3CCN(C)CC3)nc3ccccn3c2=O)cc1 | 484 | 6.4% (inactive) | -211% (inactive) | 173% | 0.277 | -0.883 | 0.543 | 1.04% (inactive) | -0.454 (inactive) | -5.5e-05 (inactive) | 0.0048 (inactive) | inactive | -9.76% (inactive)
7 | Cc1ccccc1N1C(=O)CC(Sc2nnc(-c3ccccc3)o2)C1=O (stereo unspecified) | 482 | -2.4% (inactive) | -29.2% (inactive) | 177% | -0.982 | -1.28 | 2.47 | 5.95% (inactive) | -0.383 (inactive) | -3.3e-05 (inactive) | 0.00539 (inactive) | inactive | 57.7% (active)
8 | CSc1nc2sc3c(c2c2nncn12)CCC3 | 595 | -9.4% (inactive) | -93% (inactive) | 148% | -0.00236 | -1.35 | -0.539 | -13.3% (inactive) | -0.46 (inactive) | -9.7e-05 (inactive) | 0.00506 (inactive) | inactive | 46.8% (inactive)
9 | COC(=O)c1ccccc1NC(=O)C1COc2ccccc2O1 (stereo unspecified) | 655 | -10% (inactive) | 1.5% (inactive) | 169% | 1.14 | -0.164 | -1.54 | -0.674% (inactive) | -0.465 (inactive) | -5.2e-05 (inactive) | 0.00637 (inactive) | inactive | 3.4% (inactive)
10 | Cn1c(OCc2cccnc2)nc2c1c(=O)n(Cc1ccc(Br)cc1)c(=O)n2C | 723 | -15.3% (inactive) | -75% (inactive) | 172% | -1.07 | -0.35 | 0.344 | -5.95% (inactive) | -0.475 (inactive) | -4e-05 (inactive) | 0.00549 (inactive) | inactive | 32.6% (inactive)
11 | CC(C(=O)N(C)C)N(C#N)c1nc(N(C)C)nc(N(C)C)n1 (stereo unspecified) | 606 | 7.4% (inactive) | 7.8% (inactive) | 80.9% | -1.86 | 1.62 | 0.8 | 7.21% (inactive) | -0.506 (inactive) | -5.1e-05 (inactive) | 0.00543 (inactive) | inactive | 26.6% (inactive)
12 | COCCCNc1nc2c(c(=O)[nH]c(=O)n2C)n1CC(O)COc1ccccc1 (stereo unspecified) | 379 | 6.8% (inactive) | -63.3% (inactive) | 128% | -0.311 | -0.833 | 1.79 | -0.608% (inactive) | -0.444 (inactive) | -7.9e-05 (inactive) | 0.00457 (inactive) | inactive | 23.4% (inactive)
13 | CC1(C)Cc2nc3sc4c(N(CCO)CCO)ncnc4c3cc2CO1 | 383 | -7.2% (inactive) | 7.7% (inactive) | 82.1% | -1.35 | 0.534 | 1.17 | -4.59% (inactive) | -0.474 (inactive) | -1.1e-05 (inactive) | 0.00508 (inactive) | inactive | 36.1% (inactive)
14 | O=C(CN1C2=NCCN2c2ccccc21)N1CCOCC1 | 629 | 11% (inactive) | -7.9% (inactive) | 115% | 0.036 | -0.429 | -0.703 | -7.67% (inactive) | -0.447 (inactive) | -4.9e-05 (inactive) | 0.00508 (inactive) | inactive | -8.14% (inactive)
15 | O=C(Nc1nnc(SCc2ccccc2F)s1)c1ccco1 | 600 | -10.3% (inactive) | -62.9% (inactive) | 109% | -0.259 | -0.419 | -0.101 | 5.35% (inactive) | -0.502 (inactive) | -5.2e-05 (inactive) | 0.00604 (inactive) | inactive | 39.5% (inactive)
16 | N#Cc1nc(COc2ccc(Br)cc2)oc1N1CCN(Cc2ccccc2)CC1 | 444 | 2% (inactive) | -74.5% (inactive) | 138% | 0.98 | 0.14 | -0.518 | 12.7% (inactive) | -0.444 (inactive) | -2.9e-05 (inactive) | 0.00951 (inactive) | inactive | 12.9% (inactive)
17 | S=c1[nH]nc(-c2ccco2)n1C1CCCCC1 | 638 | -2.9% (inactive) | 6.6% (inactive) | 143% | -0.759 | -0.86 | -1.13 | -7.67% (inactive) | -0.495 (inactive) | -4e-05 (inactive) | 0.00615 (inactive) | inactive | -19.8% (inactive)
18 | COc1cccc(-c2nc(N3CCCCC3C)c3ccccc3n2)c1O (stereo unspecified) | 676 | 1% (inactive) | 32.7% (inactive) | 154% | -0.111 | 1.23 | 0.615 | -5.62% (inactive) | -0.465 (inactive) | -7.5e-05 (inactive) | 0.0038 (inactive) | inactive; toxic | 9.9% (inactive)
19 | COc1ccccc1C(=O)NCC(=O)n1nc(C)cc1C | 542 | -13.5% (inactive) | -24% (inactive) | 146% | 0.666 | 0.744 | -0.112 | 19.8% (inactive) | -0.331 (inactive) | -5.1e-05 (inactive) | 0.0067 (inactive) | inactive | -1.54% (inactive)
20 | O=c1[nH]c(CN(CCO)CCO)nc2c1C1(CCCCC1)Cc1ccccc1-2 | 692 | -15.1% (inactive) | -131% (inactive) | 181% | 0.688 | 0.303 | 0.475 | 9.91% (inactive) | -0.47 (inactive) | -5.1e-05 (inactive) | 0.00503 (inactive) | inactive | 1.18% (inactive)
21 | COc1ccc(CC(=O)Nc2cccc(-c3nnc(-c4ccco4)o3)c2)cc1 | 671 | -0.9% (inactive) | 6.2% (inactive) | 177% | -0.286 | 1.67 | 1.63 | -15.1% (inactive) | -0.475 (inactive) | -8e-05 (inactive) | 0.00587 (inactive) | inactive | 0.83% (inactive)
22 | CCOC(=O)C(C)Sc1nc(-c2cccs2)ccc1C#N (stereo unspecified) | 657 | 0.6% (inactive) | 29.6% (inactive) | 189% | -1.44 | 0.836 | 0.563 | -7.86% (inactive) | -0.427 (inactive) | -5.7e-05 (inactive) | 0.00531 (inactive) | inactive | 4.31% (inactive)
23 | O=C(O)c1ccnc(C(=O)O)c1 | 585 | -4.6% (inactive) | -82% (inactive) | 145% | 0.403 | 0.277 | 1 | -4.59% (inactive) | -0.434 (inactive) | -0.000101 (inactive) | 0.00626 (inactive) | inactive | 24.1% (inactive)
24 | Cc1csc(SCCn2c(Br)nc3c2c(=O)[nH]c(=O)n3C)n1 | 541 | -22.3% (inactive) | -35.3% (inactive) | 180% | 0.452 | 0.745 | 0.738 | -12.6% (inactive) | -0.409 (inactive) | -4.5e-05 (inactive) | 0.00514 (inactive) | inactive | 31.8% (inactive)
25 | CN1CCc2c(c3c(n2C)CCN(C)[C@@H]3c2cccnc2)[C@H]1c1cccnc1 | 406 | -15.1% (inactive) | -320% (inactive) | 159% | 0.329 | -0.347 | 0.296 | 15.4% (inactive) | -0.478 (inactive) | -5.4e-05 (inactive) | 0.00388 (inactive) | inactive; toxic | 5.73% (inactive)
26 | CC1(C)Cc2c(C#N)c(N3CCOCC3)nc(Cc3ccccc3)c2CO1 | 582 | -0.5% (inactive) | -122% (inactive) | 132% | -0.332 | -0.948 | -0.693 | -3.95% (inactive) | -0.445 (inactive) | -5.6e-05 (inactive) | 0.00448 (inactive) | inactive | 17.6% (inactive)
27 | COc1ccc2nc(SCC(=O)O)nc(C)c2c1 | 472 | -2.5% (inactive) | -119% (inactive) | 167% | -1.34 | -1.35 | 0.21 | -2.29% (inactive) | -0.447 (inactive) | -4.9e-05 (inactive) | 0.00491 (inactive) | inactive | 25.2% (inactive)
